Measured values from ChEMBL document CHEMBL3352384, “Synthesis and biological activity of new salicylanilide N,N-disubstituted carbamates and thiocarbamates” (Bioorg Med Chem, 2014).
Converted amounts (≈) assume the structure as drawn.

Tested on: not listed separately
Assay: Selectivity index, ratio of IC50 for human HepG2 cells to MIC for Trichophyton mentagrophytes 445
Settings: not given

**Q.** Which “Selectivity Index” value does the source give for `CN(C)C(=S)Oc1ccc(Cl)cc1C(=O)Nc1ccc(Cl)cc1` here?
**A.** The value was 442.8.

Tested on: Mycobacterium avium
Assay: Antimycobacterial activity against Isoniazid, rifampicin, ofloxacin and ethambutol-resistant Mycobacterium avium 330/88 assessed as complete growth inhibition after 21 days
Format: functional
Settings: 330/88, 504 h
Method in brief: (§1)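 M. tuberculosis 331/88 (H37Rv) inoculum diluted 10-3, M. avium 330/88 diluted 10-5. MIC is the lowest concentration giving complete growth inhibition. Isoniazid and p-aminosalicylic acid as references. Quadruplicate, repeated twice.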

**Q.** For `CN(C)C(=S)Oc1ccc(Cl)cc1C(=O)Nc1ccc(Cl)cc1`, which MIC is on record?
**A.** Its MIC is 16 µM (≈ 5.91 µg/mL).

Tested on: Mycobacterium kansasii
Assay: Antimycobacterial activity against Mycobacterium kansasii 235/80 assessed as complete growth inhibition after 7 days
Format: functional
Settings: 235/80, 168 h
Method in brief: (§2)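 Dilutions of M. kansasii inoculum were 10-4 for strain 235/80 and 10-5 for clinical isolate 6509/96. MIC was the lowest concentration giving complete growth inhibition, run in quadruplicate and repeated twice.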

**Q.** Which MIC does the source give for `CN(C)C(=S)Oc1ccc(Cl)cc1C(=O)Nc1ccc(Cl)cc1` here?
**A.** Its MIC is 8 µM (≈ 2.95 µg/mL).

Tested on: Mycobacterium kansasii
Assay: Antimycobacterial activity against clinical isolate Mycobacterium kansasii 6509/96 assessed as complete growth inhibition after 14 days
Format: functional
Settings: 6509/96, 336 h
Method in brief: as §2

**Q.** With `CN(C)C(=S)Oc1ccc(Cl)cc1C(=O)Nc1ccc(Cl)cc1` as the molecule, how does the MIC read?
**A.** Its MIC is 16 µM (≈ 5.91 µg/mL).

Tested on: Trichophyton mentagrophytes
Assay: Antimicrobial activity against Trichophyton mentagrophytes 445 after 72 hrs by microdilution method
Format: functional
Settings: Trichophyton mentagrophytes, 445, 72 h
Method in brief: (§3)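 Broth microdilution in RPMI 1640 with glutamine, with fluconazole and amphotericin B as references. For filamentous fungi, MIC is expressed as the IC50, i.e. the concentration giving 50% growth reduction versus control. Each determination was done twice.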

**Q.** Which MIC does the source give for `CN(C)C(=S)Oc1ccc(Cl)cc1C(=O)Nc1ccc(Cl)cc1` here?
**A.** The MIC was 1.95 µM (≈ 0.72 µg/mL).

Tested on: Mycobacterium kansasii
Assay: Antimycobacterial activity against Mycobacterium kansasii 235/80 assessed as complete growth inhibition after 21 days
Format: functional
Settings: 235/80, 504 h
Method in brief: as §2

**Q.** Which MIC does the source give for `CN(C)C(=S)Oc1ccc(Cl)cc1C(=O)Nc1ccc(Cl)cc1` here?
**A.** Its MIC is 16 µM (≈ 5.91 µg/mL).

Tested on: Mycobacterium tuberculosis
Assay: Antimycobacterial activity against Mycobacterium tuberculosis H37Rv 331/88 assessed as complete growth inhibition after 21 days
Format: functional
Settings: H37Rv 331/88, 504 h
Method in brief: as §1

**Q.** Which MIC does the source give for `CN(C)C(=S)Oc1ccc(Cl)cc1C(=O)Nc1ccc(Cl)cc1` here?
**A.** Its MIC is 8 µM (≈ 2.95 µg/mL).

Tested on: Mycobacterium tuberculosis
Assay: Antimycobacterial activity against Mycobacterium tuberculosis H37Rv 331/88 assessed as complete growth inhibition after 14 days
Format: functional
Settings: H37Rv 331/88, 336 h
Method in brief: as §1

**Q.** For `CN(C)C(=S)Oc1ccc(Cl)cc1C(=O)Nc1ccc(Cl)cc1`, which MIC is on record?
**A.** The MIC was 4 µM (≈ 1.48 µg/mL).

Tested on: Staphylococcus epidermidis
Assay: Antimicrobial activity against Staphylococcus epidermidis H 6966/08 after 24 hrs by microdilution method
Format: functional
Settings: H 6966/08, 24 h
Method in brief: (§4)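 Broth microdilution in Mueller-Hinton broth, compounds dissolved in DMSO, final concentrations 500 to 0.49 µM. Benzylpenicillin and bacitracin were run as comparators. MIC was taken as 95% (IC95) or greater growth reduction versus control. Each determination was done twice.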

**Q.** For `CN(C)C(=S)Oc1ccc(Cl)cc1C(=O)Nc1ccc(Cl)cc1`, which MIC is on record?
**A.** Its MIC is 7.81 µM (≈ 2.88 µg/mL).

Tested on: Staphylococcus aureus
Assay: Antimicrobial activity against Staphylococcus aureus CCM 4516/08 after 24 hrs by microdilution method
Format: functional
Settings: CCM 4516/08, 24 h
Method in brief: (§5)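 Mueller-Hinton broth microdilution; compounds dissolved in DMSO, final concentrations 500 to 0.49 µM. […] Benzylpenicillin and bacitracin as comparators. Each determination done twice.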

**Q.** With `CN(C)C(=S)Oc1ccc(Cl)cc1C(=O)Nc1ccc(Cl)cc1` as the molecule, how does the MIC read?
**A.** Its MIC is 3.9 µM (≈ 1.44 µg/mL).

Tested on: Mycobacterium kansasii
Assay: Antimycobacterial activity against Mycobacterium kansasii 235/80 assessed as complete growth inhibition after 14 days
Format: functional
Settings: 235/80, 336 h
Method in brief: as §2

**Q.** For `CN(C)C(=S)Oc1ccc(Cl)cc1C(=O)Nc1ccc(Cl)cc1`, which MIC is on record?
**A.** The MIC was 16 µM (≈ 5.91 µg/mL).

Tested on: Staphylococcus aureus
Assay: Antimicrobial activity against methicillin-resistant Staphylococcus aureus H 5996/08 after 48 hrs by microdilution method
Format: functional
Settings: H 5996/08, 48 h
Method in brief: as §5

**Q.** With `CN(C)C(=S)Oc1ccc(Cl)cc1C(=O)Nc1ccc(Cl)cc1` as the molecule, how does the MIC read?
**A.** Its MIC is 7.81 µM (≈ 2.88 µg/mL).

Tested on: not listed separately
Assay: Selectivity index, ratio of IC50 for human HepG2 cells to MIC for methicillin-resistant Staphylococcus aureus H 5996/08
Settings: not given
Method in brief: (§6)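 Selectivity index = HepG2 IC50 / MIC. HepG2 cells (passage 3–4) grown in Eagle's MEM with 10% FBS, L-glutamine and non-essential amino acids. Compounds added from DMSO, eight concentrations in triplicate, tetrazolium-reduction colorimetric read-out. IC50 is the concentration reducing viability to 50% of control; 10% DMSO as 0% viability.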

**Q.** With `CN(C)C(=S)Oc1ccc(Cl)cc1C(=O)Nc1ccc(Cl)cc1` as the molecule, how does the “Selectivity Index” value read?
**A.** The value was 21.4.

Tested on: Enterococcus sp.
Assay: Antimicrobial activity against Enterococcus sp. J 14365/08 after 48 hrs by microdilution method
Format: functional
Settings: J 14365/08, 48 h
Method in brief: as §4

**Q.** Which MIC does the source give for `CN(C)C(=S)Oc1ccc(Cl)cc1C(=O)Nc1ccc(Cl)cc1` here?
**A.** Its MIC is over 125 µM.

Tested on: Staphylococcus aureus
Assay: Antimicrobial activity against Staphylococcus aureus CCM 4516/08 after 48 hrs by microdilution method
Format: functional
Settings: CCM 4516/08, 48 h
Method in brief: as §5

**Q.** For `CN(C)C(=S)Oc1ccc(Cl)cc1C(=O)Nc1ccc(Cl)cc1`, which MIC is on record?
**A.** Its MIC is 7.81 µM (≈ 2.88 µg/mL).

Tested on: Staphylococcus epidermidis
Assay: Antimicrobial activity against Staphylococcus epidermidis H 6966/08 after 48 hrs by microdilution method
Format: functional
Settings: H 6966/08, 48 h
Method in brief: as §4

**Q.** With `CN(C)C(=S)Oc1ccc(Cl)cc1C(=O)Nc1ccc(Cl)cc1` as the molecule, how does the MIC read?
**A.** Its MIC is 31.2 µM (≈ 11.5 µg/mL).

Tested on: Mycobacterium avium
Assay: Antimycobacterial activity against Isoniazid, rifampicin, ofloxacin and ethambutol-resistant Mycobacterium avium 330/88 assessed as complete growth inhibition after 14 days
Format: functional
Settings: 330/88, 336 h
Method in brief: as §1

**Q.** Which MIC does the source give for `CN(C)C(=S)Oc1ccc(Cl)cc1C(=O)Nc1ccc(Cl)cc1` here?
**A.** The MIC was 16 µM (≈ 5.91 µg/mL).

Tested on: Trichophyton mentagrophytes
Assay: Antimicrobial activity against Trichophyton mentagrophytes 445 after 120 hrs by microdilution method
Format: functional
Settings: Trichophyton mentagrophytes, 445, 120 h
Method in brief: as §3

**Q.** For `CN(C)C(=S)Oc1ccc(Cl)cc1C(=O)Nc1ccc(Cl)cc1`, which MIC is on record?
**A.** The MIC was 1.95 µM (≈ 0.72 µg/mL).

Tested on: not listed separately
Assay: Selectivity index, ratio of IC50 for human HepG2 cells to MIC for Mycobacterium tuberculosis H37Rv
Format: toxicity, cell-based
Settings: read-out: Selectivity Index
Method in brief: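 Selectivity index = HepG2 IC50 / MIC. HepG2 cells (passage 3–4) grown in Eagle's MEM with 10% FBS, L-glutamine and non-essential amino acids. Compounds added from DMSO, eight concentrations in triplicate, tetrazolium-reduction colorimetric read-out.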

**Q.** For `CN(C)C(=S)Oc1ccc(Cl)cc1C(=O)Nc1ccc(Cl)cc1`, which selectivity ratio is on record?
**A.** The selectivity ratio was 10.4.

Tested on: Mycobacterium kansasii
Assay: Antimycobacterial activity against clinical isolate Mycobacterium kansasii 6509/96 assessed as complete growth inhibition after 7 days
Format: functional
Settings: 6509/96, 168 h
Method in brief: as §2

**Q.** With `CN(C)C(=S)Oc1ccc(Cl)cc1C(=O)Nc1ccc(Cl)cc1` as the molecule, how does the MIC read?
**A.** Its MIC is 16 µM (≈ 5.91 µg/mL).

Tested on: Staphylococcus aureus
Assay: Antimicrobial activity against methicillin-resistant Staphylococcus aureus H 5996/08 after 24 hrs by microdilution method
Format: functional
Settings: H 5996/08, 24 h
Method in brief: as §5

**Q.** Which MIC does the source give for `CN(C)C(=S)Oc1ccc(Cl)cc1C(=O)Nc1ccc(Cl)cc1` here?
**A.** Its MIC is 3.9 µM (≈ 1.44 µg/mL).

Tested on: HepG2
Assay: Cytotoxicity against human HepG2 cells assessed as reduction in cell viability after 24 hrs by MTS assay
Format: cell-based
Settings: HepG2, 24 h
Method in brief: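 HepG2 hepatocellular carcinoma cells (passage 3–4) were grown in Eagle's MEM with 10% FBS, 1% L-glutamine and non-essential amino acids. Compounds were added from DMSO at eight concentrations in triplicate, with 10% DMSO as the 0% viability control. Viability was read by tetrazolium salt reduction (CellTiter 96 AQueous One). IC50 is the concentration reducing viability to 50% of control.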

**Q.** With `CN(C)C(=S)Oc1ccc(Cl)cc1C(=O)Nc1ccc(Cl)cc1` as the molecule, how does the IC50 read?
**A.** The IC50 was 83.5 µM.

Tested on: not listed separately
Assay: Inhibition of Mycobacterium tuberculosis H37Rv isocitrate lyase assessed as glyoxylate phenyl hydrazone formation at 10 uM
Settings: not given

**Q.** Which inhibition does the source give for `CN(C)C(=S)Oc1ccc(Cl)cc1C(=O)Nc1ccc(Cl)cc1` here?
**A.** The inhibition was 6%.

Tested on: Mycobacterium kansasii
Assay: Antimycobacterial activity against clinical isolate Mycobacterium kansasii 6509/96 assessed as complete growth inhibition after 21 days
Format: functional
Settings: 6509/96, 504 h
Method in brief: as §2

**Q.** For `CN(C)C(=S)Oc1ccc(Cl)cc1C(=O)Nc1ccc(Cl)cc1`, which MIC is on record?
**A.** The MIC was 16 µM (≈ 5.91 µg/mL).

Tested on: not listed separately
Assay: Selectivity index, ratio of IC50 for human HepG2 cells to MIC for atypical mycobacteria
Settings: not given
Method in brief: as §6

**Q.** With `CN(C)C(=S)Oc1ccc(Cl)cc1C(=O)Nc1ccc(Cl)cc1` as the molecule, how does the “Selectivity Index” value read?
**A.** Its value is 5.2.

Tested on: Enterococcus sp.
Assay: Antimicrobial activity against Enterococcus sp. J 14365/08 after 24 hrs by microdilution method
Format: functional
Settings: J 14365/08, 24 h
Method in brief: as §4

**Q.** With `CN(C)C(=S)Oc1ccc(Cl)cc1C(=O)Nc1ccc(Cl)cc1` as the molecule, how does the MIC read?
**A.** The MIC was 125 µM (≈ 46.2 µg/mL).
